How the values were obtained:
[1] = target: T1, N‐terminal PAS domain from XC_2579 (Tk 4, residues 1 to 165) (Xanthomonas campestris pv. campestris, UniProt Q8PA41); assay: Isothermal titration calorimetry of DSF and structural analogues binding to Tk 4; conditions: ITC; for △H: change in enthalpy upon binding; for △S (cal mol^−1 per degree): change in entropy upon binding
T1 sequence (Q8PA41 14-178): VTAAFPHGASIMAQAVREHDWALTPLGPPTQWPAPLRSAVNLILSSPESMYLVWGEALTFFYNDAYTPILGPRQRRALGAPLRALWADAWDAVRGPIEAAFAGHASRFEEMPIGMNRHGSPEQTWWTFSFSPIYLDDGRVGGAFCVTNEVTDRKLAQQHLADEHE
Outline: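 His6-tagged XC_2579 PAS domain construct (Tk 4) expressed in E. coli BL21(DE3) with 0.25 mM IPTG at 37°C for 1 h. Purified by Ni2+ affinity; tag cleaved with HRV 3C protease. Heats corrected against buffer control; one-site fit for Kd, ΔH, ΔS. Repeated at least twice.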

[2] = target: T2, full‐length XC_2579 protein (RpfS) (Xanthomonas campestris pv. campestris, UniProt Q8PA41); assay: Isothermal titration calorimetry of DSF binding to full-length XC_2579
T2 sequence (Q8PA41 14-968): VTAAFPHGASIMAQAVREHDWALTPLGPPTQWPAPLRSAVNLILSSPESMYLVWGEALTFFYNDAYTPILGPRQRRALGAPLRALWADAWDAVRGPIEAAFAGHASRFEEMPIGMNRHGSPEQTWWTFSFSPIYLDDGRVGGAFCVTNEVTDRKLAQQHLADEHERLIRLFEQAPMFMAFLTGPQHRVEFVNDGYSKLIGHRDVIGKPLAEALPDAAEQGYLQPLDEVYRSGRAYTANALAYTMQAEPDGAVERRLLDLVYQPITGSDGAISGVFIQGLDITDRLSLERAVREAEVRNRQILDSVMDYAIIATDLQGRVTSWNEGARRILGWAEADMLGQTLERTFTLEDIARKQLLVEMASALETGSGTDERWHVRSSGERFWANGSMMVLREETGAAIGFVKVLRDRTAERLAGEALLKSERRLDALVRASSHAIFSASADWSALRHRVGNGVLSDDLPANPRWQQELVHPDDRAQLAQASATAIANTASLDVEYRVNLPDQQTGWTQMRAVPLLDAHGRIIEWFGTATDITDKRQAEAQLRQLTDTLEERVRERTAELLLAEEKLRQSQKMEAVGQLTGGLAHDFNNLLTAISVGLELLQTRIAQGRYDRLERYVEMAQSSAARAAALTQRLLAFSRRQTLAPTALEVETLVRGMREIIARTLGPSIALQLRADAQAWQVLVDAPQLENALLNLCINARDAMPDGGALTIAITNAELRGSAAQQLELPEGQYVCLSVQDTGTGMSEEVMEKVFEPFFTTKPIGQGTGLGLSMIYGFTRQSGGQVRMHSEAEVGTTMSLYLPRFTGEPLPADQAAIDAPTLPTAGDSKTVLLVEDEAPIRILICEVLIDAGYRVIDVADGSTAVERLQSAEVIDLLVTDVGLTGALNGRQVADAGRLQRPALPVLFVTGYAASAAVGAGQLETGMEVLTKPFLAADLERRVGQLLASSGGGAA

[3] = target: T3, Tk 1 (XC_2579 N‐terminal amino acid residues 1 to 360) (Xanthomonas campestris pv. campestris, UniProt Q8PA41); assay: Isothermal titration calorimetry of DSF binding to truncation Tk 1; conditions: ITC, Tk 1, in words
T3 sequence (Q8PA41 14-373): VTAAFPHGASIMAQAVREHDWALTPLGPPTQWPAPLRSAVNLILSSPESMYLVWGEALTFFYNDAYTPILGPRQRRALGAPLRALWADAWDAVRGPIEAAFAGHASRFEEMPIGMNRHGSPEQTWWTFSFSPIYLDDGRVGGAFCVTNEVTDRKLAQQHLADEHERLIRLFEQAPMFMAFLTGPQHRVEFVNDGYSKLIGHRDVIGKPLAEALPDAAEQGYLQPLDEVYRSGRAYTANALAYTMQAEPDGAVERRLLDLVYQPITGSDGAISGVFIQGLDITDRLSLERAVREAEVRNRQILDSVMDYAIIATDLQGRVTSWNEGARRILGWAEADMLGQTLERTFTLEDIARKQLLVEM

[4] = system: Tk2 (XC_2579 amino acid residues 530–955); assay: Isothermal titration calorimetry of DSF binding to truncation Tk 2; set-up: species or system Xanthomonas campestris pv. campestris; conditions: ITC, Tk2, in words
[5] = target: T4, Tk 3 (XC_2579 amino residues 1 to 240) (Xanthomonas campestris pv. campestris, UniProt Q8PA41); assay: Isothermal titration calorimetry of DSF binding to truncation Tk 3; conditions: ITC, Tk 3, in words
T4 sequence (Q8PA41 14-253): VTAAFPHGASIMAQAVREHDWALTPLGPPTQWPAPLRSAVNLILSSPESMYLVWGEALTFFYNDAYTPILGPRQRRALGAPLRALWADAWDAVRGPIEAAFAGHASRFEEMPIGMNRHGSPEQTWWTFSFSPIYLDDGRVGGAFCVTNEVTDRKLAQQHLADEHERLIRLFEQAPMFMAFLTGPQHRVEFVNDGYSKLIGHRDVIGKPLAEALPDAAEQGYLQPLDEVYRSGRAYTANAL

XC_0107 gfp fusion = assay: XC_0107 gfp reporter fusion expression induced by DSF; format: cell-based, Xanthomonas campestris; conditions: rpfFC strain carrying reporter; 50 μM synthetic DSF, 14 h
[6] = system: PAS domain of Mycobacterium tuberculosis Rv1364c; conditions: ref King‐Scott et al., 2011, cited from earlier work; for binding to PAS domain: in words
[7] = Kd (M), Tk 4, higher concentrations of analogues used to estimate Kd

## CC(C)CCCCCCCCCC(=O)O [11‐methyl‐dodecanoic acid]
[1]; [7]
  Kd: 0.0069 M
[1]; Kd, Tk 4
  Kd: > 0.001 M

## CC(C)CCCCCCC/C=C\C(=O)O [DSF, cis‐11‐methyl‐2‐dodecenoic acid]
[2]
  Kd: 1.4 µM
[3]
  DSF binding: bound DSF with high affinity
[4]
  DSF binding: no binding was detected
[5]
  DSF binding: High affinity DSF binding
[1]; Tk 4, in words
  DSF binding: High affinity DSF binding
[1]; Tk 4
  △H: -1.60 kcal/mol
  △S (cal mol^−1 per degree): 59.73 cal mol^−1 per degree
XC_0107 gfp fusion
  expression of GFP (XC_0107 gfp reporter): activated

## CCCCCCCCCCCC(=O)O [Dodecanoic acid]
[1]; [7]
  Kd: 0.0149 M
[1]; Kd, Tk 4
  Kd: > 0.001 M

## CCCCCC/C=C\CCCCCCCC(=O)O [Palmitoleic acid]
[6]
  binding to PAS domain: bind

## CCCCCCCCC/C=C\C(=O)O [cis‐2‐dodecenoic acid (BDSF), cis‐2‐dodecenoic acid]
[1]; Tk 4
  △H: -1.21 kcal/mol
  △S (cal mol^−1 per degree): 58.05 cal mol^−1 per degree
[1]; [7]
  Kd: 7.1e-06 M
[1]; Kd, Tk 4, PBS buffer at 25°C
  Kd: 7e-06 M

## CCCCCCCC/C=C\CCCCCCCC(=O)O [oleic acid]
[6]
  binding to PAS domain: bind

## CCCCCCCCCCCCCCCC(=O)O [palmitic acid]
[6]
  affinity relative to palmitoleic acid (times lower): 100 times

## CC(C)CCCCCCC/C=C/C(=O)O [trans‐11‐methyl‐2‐dodecenoic acid]
[1]; [7]
  Kd: 0.00113 M
[1]; Kd, Tk 4
  Kd: > 0.001 M
